This passage reports folding enthalpy and Tm results from the array DNA melting data of Ke et al. (doi:10.1101/2024.01.08.574731).

The nature of series [1]: folding enthalpy; higher = less favourable; fluorescence melt of hairpins on a sequencing array, two-state fit. The following applies: sodium 0.088 M. Put shortly:
(§1)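 Hairpins were imaged by Cy3 fluorescence on a sequenced MiSeq flow cell with annealed Cy3 and quencher oligos, in 50 mM Na-HEPES pH 8.0, 25 mM NaCl, in 2.5 °C steps up to 60 °C. Bootstrapped two-state fits of normalised signals gave melting temperature and folding enthalpy. Four replicates were combined by inverse variance, and fitted temperatures were raised by 9.35 °C to match UV melts.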

The nature of series [2]: melting temperature; fluorescence melt of hairpins on a sequencing array, two-state fit, raised by 9.35 °C to match UV melts. The following applies: sodium 0.088 M. The method in brief:
as §1

Regarding GAAATTGGAAACAGTTTC ((((.((....)).)))), the folding enthalpy in series [1] was -26.4 kcal/mol. Further, the Tm in series [2] worked out at 34.2 °C.
With GAACACCGAAAGGTCTTC (((.(((....))).))), the folding enthalpy in series [1] was -15.2 kcal/mol. Further, the Tm in series [2] is 35.2 °C.
The corresponding values for GAACACCGAAAGGTTTC (((.(((....)))))) are -20.5 kcal/mol and 37.4 °C.
Consider GAACACCGAAAGGTTTTC (((.(((....))).))), for which the folding enthalpy in series [1] was -25.1 kcal/mol. Moreover, the Tm in series [2] was 38 °C.
Taken in the same sequence, the figures for GAACACGAAAGTGCTTC ((((((....))).))) were -20.2 kcal/mol and 41.9 °C.
The corresponding values for GAACAGAAATGTTC (((((....))))) are -18.1 kcal/mol and 41.4 °C.
Consider GAACAGACGAAAGTCTTC (((..(((....)))))), for which the folding enthalpy in series [1] was -9.42 kcal/mol. Besides, the Tm in series [2] came to 25.6 °C.
The corresponding values for GAACAGCGAAAGCTCTTC (((.(((....))).))) are -14.5 kcal/mol and 34.3 °C.
Taken in the same sequence, the figures for GAACAGCGAAAGCTTTC (((.(((....)))))) were -12.4 kcal/mol and 33.6 °C.
Taken in the same sequence, the figures for GAACAGCGAAAGCTTTTC (((.(((....))).))) were -19.9 kcal/mol and 37.8 °C.
On to GAACATGCGAAAGCATTC (((..(((....)))))), for which, in series [1], the folding enthalpy was -11 kcal/mol. For the same sequence, the Tm in series [2] amounted to 26.6 °C.
As for GAACATGGAAACATGCTC ((.((((....)))).)), the folding enthalpy in series [1] was -26.5 kcal/mol. Also, in series [2], the Tm was determined as 35.3 °C.
Taken in the same sequence, the figures for GAACCACGAAAGTGTTC (((.(((....)))))) were -13.8 kcal/mol and 43.9 °C.
Regarding GAACCAGGAAACCGGTTC (((((.(....).))))), the folding enthalpy in series [1] was -36.3 kcal/mol. Also, the Tm in series [2] was determined as 45.1 °C.
Taken in the same sequence, the figures for GAACCCCGAAAGGGTTC (((.(((....)))))) were -30.9 kcal/mol and 58.9 °C.
Taken in the same sequence, the figures for GAACCCGAAAGGGGCTTC ((((((....)))..))) were -20 kcal/mol and 51 °C.
The corresponding values for GAACCCGAAAGGGTGTTC ((((((....)))..))) are -11.6 kcal/mol and 47.8 °C.
In the case of GAACCGAAAGGTTC (((((....))))), the folding enthalpy in series [1] is -25.6 kcal/mol. Besides, the Tm in series [2] stood at 67.7 °C.
Turning to GAACCGCGAAAGCGTTTC (((.(((....))).))), in series [1], the folding enthalpy is -20.5 kcal/mol. The Tm in series [2] turned out to be 42.3 °C.
Take GAACCGGGAAACCAGTTC ((((.((....)).)))): the folding enthalpy in series [1] was -26.2 kcal/mol. Moreover, in series [2], the Tm turned out to be 36.5 °C.
Taken in the same sequence, the figures for GAACCTGAAAAGGTTC ((((((....)))))) were -31.8 kcal/mol and 60.6 °C.
Taken in the same sequence, the figures for GAACCTGGAAACAGATTC (((.(((....))).))) were -17.9 kcal/mol and 31.9 °C.
The corresponding values for GAACGACGAAAGTCTTTC (((.(((....))).))) are -24.4 kcal/mol and 39.3 °C.
Regarding GAACGCCGAAAGGCCTTC (((.(((....))).))), in series [1], the folding enthalpy is -13.1 kcal/mol. Also, the Tm in series [2] was determined as 34.5 °C.
Taken in the same sequence, the figures for GAACGCGAAAGCGACTTC ((((((....)))..))) were -13.8 kcal/mol and 46.1 °C.
The corresponding values for GAACGCGAAAGCGCATTC ((((((....)))..))) are -7.58 kcal/mol and 25.9 °C.
Taken in the same sequence, the figures for GAACGCGAAAGCGCCTTC ((((((....)))..))) were -11.1 kcal/mol and 35.8 °C.
On to GAACGCGAAAGCGCTTC ((((((....))).))), for which the folding enthalpy in series [1] was -14.3 kcal/mol. Further, the Tm in series [2] is 48.6 °C.
The corresponding values for GAACGCGAAAGCGGTTTC ((((((....)))..))) are -10.8 kcal/mol and 41.9 °C.
Take GAACGGCGAAAGCCCTTC (((.(((....))).))): in series [1], the folding enthalpy is -12.4 kcal/mol. The Tm in series [2] was found to be 32.8 °C.
Take GAACGGCGAAAGCCTTC (((.(((....)))))): the folding enthalpy in series [1] was -12.4 kcal/mol. The Tm in series [2] turned out to be 39.3 °C.
The corresponding values for GAACGGGAAACCGTTC ((((((....)))))) are -37.1 kcal/mol and 62.8 °C.
Taken in the same sequence, the figures for GAACGGGGAAACCCGTCC (.(((((....))))).) were -11.7 kcal/mol and 42.5 °C.
On to GAACGGGGAAACTCGTTC (((((.(....).))))), for which the folding enthalpy in series [1] was -48.7 kcal/mol. The Tm in series [2] turned out to be 50.8 °C.
Turning to GAACGTGGAAACACATTC (((.(((....))).))), the folding enthalpy in series [1] is -17.1 kcal/mol. Moreover, the Tm in series [2] turned out to be 32.9 °C.
With GAACGTGGAAACACGTCC (.(((((....))))).), the folding enthalpy in series [1] is -13.6 kcal/mol. For the same sequence, the Tm in series [2] is 41.3 °C.
